Five compounds from ChEMBL document CHEMBL3044983, “Antifungal activity and biotransformation of diisophorone by Botrytis cinerea” (J Agric Food Chem, 2005) can be followed below.

The subject of assay [1] is Botrytis cinerea. Kind of assay: Antifungal activity against Botryotinia fuckeliana UCA992 assessed as inhibition of radial mycelial growth up to 200 ppm for 5 days by poisoned food technique. Type of assay: functional. An outline of the steps: (§1)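 Radial growth on glucose-malt-peptone-agar (pH 6.5-7.0). Test compound was added in ethanol to final 50-200 mg/L, and ethanol was equal in control and treated plates. A 1.5 cm mycelial disk from an actively growing culture was placed at the plate centre, and radial growth was followed over 8 days. Percent inhibition was taken from colony diameters relative to the negative control, as the mean of triplicates.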

Assay [2] relates to Botrytis cinerea. Kind of assay: Antifungal activity against Botryotinia fuckeliana UCA992 assessed as inhibition of radial mycelial growth up to 100 ppm for 5 days by poisoned food technique. It counts as functional, organism-based. The procedure, abridged: as §1
For assay [3], the system named is Botrytis cinerea. Description: Antifungal activity against Botryotinia fuckeliana 2100 assessed as inhibition of radial mycelial growth for 5 days by poisoned food technique. It counts as functional, organism-based.
Assay [4] deals with Botrytis cinerea. Description: Antifungal activity against Botryotinia fuckeliana UCA992 assessed as inhibition of radial mycelial growth up to 150 ppm for 5 days by poisoned food technique. It counts as functional. An outline of the steps:
as §1

The test system of assay [5] is Botrytis cinerea. Description: Antifungal activity against Botryotinia fuckeliana UCA992 assessed as inhibition of radial mycelial growth up to 50 ppm for 5 days by poisoned food technique. It counts as functional.
Assay [6] relates to Botrytis cinerea. Kind of assay: Antifungal activity against Botryotinia fuckeliana 2100 assessed as inhibition of radial mycelial growth at 50 ppm for 5 days by poisoned food technique. Particulars: Botrytis cinerea, 2100, 120 h. Type of assay: functional. An outline of the steps:
as §1

Assay [7] concerns Botrytis cinerea. Description: Antifungal activity against Botryotinia fuckeliana UCA992 assessed as inhibition of radial mycelial growth for 5 days by poisoned food technique. Type of assay: functional, organism-based.

Active and inactive are the calls of the source. No cut-off for these calls is given here.

Usually inhibition stands for the relative decrease from the control value, in per cent.

Take `CC1(C)C[C@@]2(C)CC3=C(C(=O)CC(C)(C)[C@@H]3O)[C@@](O)(C1)C2`: the inhibition entry in assay [1] and in assay [2] was “inactive” each time.

As to `CC1(C)C[C@@]2(O)C[C@@](C)(C1)[C@H](O)C1=C2C(=O)C[C@@](C)(CO)C1`, the inhibition entry in assay [1] and in assay [2] was “inactive” each time.

Turning to `CC1(C)CC(=O)C2=C(C1)C[C@]1(C)CC(C)(C)C[C@@]2(O)C1` [DIISOPHORONE], the results for the “inhibition (INH)” value in assay [1], in assay [4] and in assay [5] were 92%, 76% and 6%, respectively. For the same compound, the IC50 was 70 ppm in assay [3] and 89 ppm in assay [7]. In assay [6], the inhibition at 50 ppm amounted to 69%. Also, in assay [2], the inhibition entry is “inactive”.

Regarding `CC1(C)CC(=O)C2=C(C1)[C@@H](O)[C@]1(C)CC(C)(C)C[C@@]2(O)C1`, the inhibition entry in assay [1] and in assay [2] was “inactive” each time.

For the compound `CC1(C)C[C@@]2(C)CC3=C(C(=O)CC(C)(C)[C@H]3O)[C@@](O)(C1)C2`, the inhibition result in assay [1] and in assay [2] was “inactive” throughout.
